Measurements: ChEMBL document CHEMBL1143817, “Pharmacokinetics of penicillin g in very-low-birth-weight neonates” (Antimicrob Agents Chemother, 2007)
Values joined by “and” are separate entries in the source; they are usually repeats but may differ in a detail not shown here. Identical values can stand only once.

Experiments:
Format in all cases: ADME, organism-based
[1] = Half life in human adults at […], iv administered every 12 hrs after 24 hrs; set-up: route intravenous; conditions: in vivo
Homo sapiens [2] = assay: Volume of distribution at steady state in human term neonates at 15 mg/kg, im administered every 12 hrs after 24 hrs; set-up: dose 15 mg/kg, route intramuscular; conditions: in vivo
Homo sapiens [3] = assay: Effect on glomerular filtration in human very low birth weight preterm neonates urine assessed as creatinine clearance at 30 mg/kg, iv administered every 12 hr after 24 hrs; set-up: dose 30 mg/kg, route intravenous; conditions: in vivo
Homo sapiens [4] = assay: Effect on glomerular filtration in human very low birth weight preterm neonates urine assessed as creatinine excretion at 30 mg/kg, iv administered every 12 hrs after 24 hrs; set-up: dose 30 mg/kg, route intravenous; conditions: in vivo
How it was run: (§1)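 Creatinine excretion was measured in urine collected in 4-h intervals over the 12 h after a steady-state IV penicillin G dose (25,000 or 50,000 IU/kg q12h). Diapers were weighed to estimate losses, and a period was accepted if ≥90% of its output was collected. Excretion is expressed per 24 h per kg.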

[5] = Clearance in human very low birth weight preterm neonates at 28 mg/kg, iv administered every 12 hrs after 24 hrs; set-up: dose 28 mg/kg, route intravenous; conditions: in vivo
How it was run: (§2)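 Penicillin G was diluted in normal saline to 50,000 IU/ml and given as a slow (~2 min) IV bolus q12h (group 1, 50,000 IU/kg; group 2, 25,000 IU/kg) to neonates of <28 wk GA and <1,200 g. Plasma was sampled at steady state (doses 3–8): predose and at 2 and 30 min, 1.5, 4, 8 and 12 h. Assay by HPLC-UV (200 nm). AUC0-12 by log-linear trapezoidal rule; noncompartmental bolus model.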

[6] = Half life in human term neonates at 15 mg/kg, im administered every 12 hrs after 24 hrs; set-up: dose 15 mg/kg, route intramuscular; conditions: in vivo
[7] = Cmin in human very low birth weight preterm neonates at 28 mg/kg, iv administered every 12 hrs after 24 hrs; set-up: dose 28 mg/kg, route intravenous; conditions: in vivo, read-out: Cmin; how it was run: as §2
[8] = Volume of distribution at steady state in human very low birth weight preterm neonates at 28 mg/kg, iv; set-up: dose 28 mg/kg, route intravenous; conditions: in vivo, read-out: Vdss; how it was run: as §2
[9] = Cmax in human adults at […], iv administered every 12 hrs after 24 hrs; set-up: route intravenous; conditions: in vivo
[10] = Effect on glomerular filtration in human very low birth weight preterm neonates urine assessed as drug clearance at 15 mg/kg, iv administered every 12 hrs after 24 hrs; set-up: dose 15 mg/kg, route intravenous; conditions: read-out: CL_renal
[11] = Effect on glomerular filtration in human very low birth weight preterm neonates urine assessed as drug clearance at 30 mg/kg, iv administered every 12 hrs after 24 hrs; set-up: dose 30 mg/kg, route intravenous; conditions: read-out: CL_renal
[12] = Half life in human very low birth weight preterm neonates at 14.3 mg/kg, iv administered every 12 hrs after 24 hrs; set-up: dose 14.3 mg/kg, route intravenous; conditions: in vivo; how it was run: as §2
Homo sapiens [13] = assay: Effect on glomerular filtration in human very low birth weight preterm neonates urine assessed as creatinine excretion at 15 mg/kg, iv administered every 12 hrs after 24 hrs; set-up: dose 15 mg/kg, route intravenous; conditions: in vivo; how it was run: as §1
[14] = Cmax in human term neonates at 15 mg/kg, im administered every 12 hrs after 24 hrs; set-up: dose 15 mg/kg, route intramuscular; conditions: in vivo
Homo sapiens [15] = assay: Effect on glomerular filtration in human very low birth weight preterm neonates urine assessed as creatinine clearance at 15 mg/kg, iv administered every 12 hr after 24 hrs; set-up: dose 15 mg/kg, route intravenous; conditions: in vivo
[16] = AUC (0 to 12) in human very low birth weight preterm neonates at 28 mg/kg, iv administered every 12 hrs after 24 hrs; set-up: time < 12 hr, dose 28 mg/kg, route intravenous; conditions: plasma; how it was run: as §2
[17] = Volume of distribution at steady state in human very low birth weight preterm neonates at 14 mg/kg, iv; set-up: dose 14 mg/kg, route intravenous; conditions: in vivo, read-out: Vdss; how it was run: as §2
[18] = Half life in human very low birth weight preterm neonates at 28 mg/kg, iv administered every 12 hrs after 24 hrs; set-up: dose 28 mg/kg, route intravenous; conditions: in vivo; how it was run: as §2
[19] = AUC (0 to 12) in human very low birth weight preterm neonates at 14 mg/kg, iv administered every 12 hrs after 24 hrs; set-up: time < 12 hr, dose 14 mg/kg, route intravenous; conditions: plasma; how it was run: as §2
[20] = Clearance in human very low birth weight preterm neonates at 14 mg/kg, iv administered every 12 hrs after 24 hrs; set-up: dose 14 mg/kg, route intravenous; conditions: in vivo; how it was run: as §2
[21] = Volume of distribution at steady state in human adults at […], iv administered every 12 hrs after 24 hrs; set-up: route intravenous; conditions: in vivo, read-out: Vdss
[22] = Cmax in human very low birth weight preterm neonates at 28 mg/kg, iv administered every 12 hrs after 24 hrs; set-up: dose 28 mg/kg, route intravenous; conditions: in vivo; how it was run: as §2
[23] = Cmax in human very low birth weight preterm neonates at 14 mg/kg, iv administered every 12 hrs after 24 hrs; set-up: dose 14 mg/kg, route intravenous; conditions: in vivo; how it was run: as §2

- half-life [1]: 0.5 h
- Vdss (Homo sapiens [2]): 0.51 L/kg
- Creatinine_CL (Homo sapiens [3]): 0.26 ml/min and 0.3 ml/min.kg
- Activity (Homo sapiens [4]): 50.6 µmol/kg
- clearance [5]: 1.2 mL/min/kg
- half-life [6]: 3.4 h
- concentration at 24 h [7]: 7100 ng/mL
- Vd [8]: 0.41 L/kg
- Cmax [9]: 45000 ng/mL
- CL renal [10]: 0.31 mL/min and 0.38 mL/min/kg
- CL renal [11]: 0.27 mL/min and 0.46 mL/min/kg
- half-life [12]: 4.6 h
- Activity (Homo sapiens [13]): 70.6 µmol/kg
- Cmax [14]: 22000 ng/mL
- Creatinine_CL (Homo sapiens [15]): 0.53 ml/min and 0.57 ml/min.kg
- AUC at 12 h [16]: 389 µg·h/mL
- Vd [17]: 0.64 L/kg
- half-life [18]: 3.8 h
- AUC at 12 h [19]: 161 µg·h/mL
- clearance [20]: 1.5 mL/min/kg
- Vd [21]: 0.5 L/kg
- Cmax [22]: 146000 ng/mL
- Cmax [23]: 58900 ng/mL
SMILES: CC1(C)S[C@@H]2[C@H](NC(=O)Cc3ccccc3)C(=O)N2[C@H]1C(=O)O [PENICILLIN G]
